In general, IC50 refers to the concentration that inhibits the measured activity by half.

Four molecules from ChEMBL document CHEMBL1142057, “Inhibition of the G2 DNA damage checkpoint by oliveroline isolated from Duguetia odorata” (J Nat Prod, 2007) can be followed below.

Each structure is given as a SMILES string. Activity calls are given as the source filed them. No cut-off for these calls is given here.

For test [1], the system named is MCF7. Description: Inhibition of 6.5 Gy [60Co]-induced G2 DNA damage check point in MCF7 mp53 cells. It counts as functional, cell-based. The note with it: Homo sapiens. In outline: (§1)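 MCF-7 mp53 cells seeded at 2 × 10^5 cells/dish, cultured 24 h, then given 6.5 Gy (60Co, 1.2 Gy/min). Sixteen hours later (90% in G2), compound added with 100 ng/mL nocodazole for 8 h. Cells fixed in 70% EtOH, stained with mitosis-specific antibody GF-7 and propidium iodide. 20 000 events per sample read by flow cytometry as % cells escaping G2 arrest. DMSO carrier control.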

The test system of test [2] is MCF7. Put plainly: Inhibition of cell proliferation in MCF7 mp53 cells in presence of 6.5 Gy [60Co]-induced DNA damage. The note with it: Homo sapiens. It counts as functional, cell-based. In outline: (§2)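 MCF-7 mp53 cells seeded at 1000 cells/well and grown overnight. Compound applied over a concentration range for 24 h (DMSO ≤1% final), then irradiated with 0 or 6.5 Gy. Compound removed 24 h later and cells grown in fresh medium until untreated cells neared confluence (typically 4-6 days). Proliferation read by MTT, 2 h at 37 °C, SDS/DMF solubilisation, absorbance 570 nm. IC50 reported.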

Test [3] deals with MCF7. Description: Inhibition of 6.5 Gy [60Co]-induced G2 DNA damage check point in MCF7 mp53 cells at >10 uM. It counts as functional, cell-based. The note with it: Homo sapiens. Put shortly:
as §1

The subject of test [4] is MCF7. Put plainly: Inhibition of cell proliferation in MCF7 mp53 cells in absence of 6.5 Gy [60Co]-induced DNA damage. It counts as functional, cell-based. The note with it: Homo sapiens. In outline:
as §2

Test [5] deals with MCF7. Put plainly: Inhibition of 6.5 Gy [60Co]-induced G2 DNA damage check point in MCF7 mp53 cells at 50 uM. It counts as functional, Homo sapiens. Also on record: scale not given: the % may be the effect or the level left. Put shortly:
as §1

Test [6] concerns the target T1, Serine/threonine-protein kinase Chk1 (Homo sapiens) (UniProt O14757).
T1 sequence (whole entry): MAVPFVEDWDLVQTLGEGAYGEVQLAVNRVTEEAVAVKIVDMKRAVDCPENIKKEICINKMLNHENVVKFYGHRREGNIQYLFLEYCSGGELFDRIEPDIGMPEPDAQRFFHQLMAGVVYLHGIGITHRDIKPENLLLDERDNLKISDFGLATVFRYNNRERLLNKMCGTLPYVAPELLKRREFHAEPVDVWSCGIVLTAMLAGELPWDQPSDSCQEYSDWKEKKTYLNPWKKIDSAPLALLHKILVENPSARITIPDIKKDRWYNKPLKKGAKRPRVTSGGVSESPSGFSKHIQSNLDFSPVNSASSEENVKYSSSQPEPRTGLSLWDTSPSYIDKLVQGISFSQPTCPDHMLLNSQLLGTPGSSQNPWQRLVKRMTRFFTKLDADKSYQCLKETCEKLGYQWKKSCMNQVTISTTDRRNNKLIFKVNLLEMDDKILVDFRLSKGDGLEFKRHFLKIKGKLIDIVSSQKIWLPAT
Description: Inhibition of Chk1.

Test [7] concerns MCF7. Description: Inhibition of 6.5 Gy [60Co]-induced G2 DNA damage check point in MCF7 mp53 cells at 10 uM. The class given is functional, Homo sapiens. Also on record: scale not given: the % may be the effect or the level left. In outline: as §1

Take `COc1cc2c(cc1OC)-c1cc3cc(OC)c(OC)cc3c[n+]1CC2` [PSEUDOPALMATINE]: the outcome in test [1] and in test [3] was inactive. For the same molecule, the IC50 in test [2] came out at 80 µM; in test [4], 250 µM.
Regarding `CN1CCc2cc3c(c4c2[C@H]1[C@@H](O)c1ccccc1-4)OCO3` [OLIVEROLINE], the Activity entry was “Dose-dependent effect” in test [1] and 35% in test [5]. Besides, the figures for the IC50 in test [2] and in test [4] were 20 µM and 45 µM, respectively. Besides, in test [6], the result was inactive. The outcome in test [3] was Active.
In test [7], `O=C1NC(=O)c2c1c1c3ccccc3[nH]c1n1cncc21` [ISOGRANULATIMIDE] yielded an Activity of 35%.
On to `COc1cc2c(cc1O)CC[n+]1cc3cc(OC)c(OC)cc3cc1-2` [DEHYDRODISCRETINE], for which the outcome in test [1] and in test [3] was inactive. Further, the IC50 in test [2] was 7 µM; in test [4], 25 µM.
